In PMC9532374 (Cancer research, 2022):

Columns and labels:
[1] = test system: Mouse HPC; test: HPC differentiation in vitro with GM-CSF with or without LLC TES; assay type: cell-based; conditions: 10 μM; presence or absence of TES; 5 days of culture
In short: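 Bone marrow HPC from WT or PAD4 KO mice were lineage-depleted and differentiated in RPMI with GM-CSF (20 ng/mL), with or without 25% LLC explant supernatant and with or without 10 μM test compound, for 5 days. Proportion and absolute number of Ly6G+ cells were determined by flow cytometry in Aqua-negative cells.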

[2] = test system: BM neutrophils; test: Transwell chemotaxis of mouse neutrophils toward CXCL1; assay type: cell-based
In short: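 Bone marrow Ly6G+ neutrophils were MACS-isolated (>95% pure) and pre-incubated with 10 μM test compound for 2 h. They were placed in a 3 μm Transwell, 0.1 × 10^6 cells on top, with CXCL1 in Advanced RPMI below. After 1 h at 37°C, migrated cells were counted. Spontaneously migrating cells were subtracted.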

[3] = test system: CXCR2; test: CXCR2 surface expression on neutrophils differentiated in vitro from HPC; assay type: cell-based, mouse; conditions: 10 μM
In short: (§1)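 Bone marrow hematopoietic progenitors were lineage-depleted and cultured in RPMI with GM-CSF (20 ng/mL), with or without 25% LLC tumor explant supernatant and with or without 10 μM test compound. The supernatant came from ~1.5 cm tumors, minced, incubated overnight at 37°C and 0.22 μm filtered. Surface CXCR2/CXCR4 was measured by flow cytometry.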

[4] = test system: CXCR4; test: CXCR4 surface expression on neutrophils differentiated in vitro from HPC; assay type: cell-based, mouse; conditions: 10 μM
In short: as §1

[5] = test system: CD4+ T cells; test: IFN-γ production by human T cells; assay type: cell-based; conditions: 10 μM pre-treatment; 5h stimulation
In short: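 Peripheral blood mononuclear cells from healthy donors or multiple myeloma patients were Ficoll-Paque isolated. Cells were pre-treated with 10 μM test compound or DMSO vehicle, then stimulated for 5 h with a cell stimulation cocktail with or without protein transport inhibitors. IFN-γ and IL-2 were measured by flow cytometry in gated CD4+ and CD8+ T cells.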

[6] = test system: human neutrophils; test: Chemotaxis of human neutrophils toward IL-8; assay type: cell-based; conditions: 10 μM for 4h
In short: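 Human neutrophils were treated with 10 μM test compound for 4 h. They were then placed in a 3 μm pore Transwell, 0.1 × 10^6 cells in Advanced RPMI in the insert, with chemoattractant in medium below. After 1 h at 37°C and 5% CO2, migrated cells in the bottom well were counted.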

[7] = test system: CXCR4; test: CXCR4 expression in human PB neutrophils; assay type: cell-based
In short: (§2)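 Peripheral blood neutrophils came from healthy donors or cancer patients. They were collected at the Histopaque 1.077/1.119 interphase after double-density gradient centrifugation, followed by RBC lysis, with CD15 staining to confirm purity. Cells were exposed to 10 μM test compound for 1–4 h. Receptor mRNA was measured by SYBR Green qPCR normalized to β-actin, and surface level by flow cytometry.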

[8] = target: PAD (Mus musculus, UniProt Q9Z183); test: PAD activity assay in BM neutrophils of tumor-bearing mice; assay type: cell-based; conditions: BM Ly6G+ cells pretreated for 2h with GSK484
Chain of PAD (Q9Z183 whole entry): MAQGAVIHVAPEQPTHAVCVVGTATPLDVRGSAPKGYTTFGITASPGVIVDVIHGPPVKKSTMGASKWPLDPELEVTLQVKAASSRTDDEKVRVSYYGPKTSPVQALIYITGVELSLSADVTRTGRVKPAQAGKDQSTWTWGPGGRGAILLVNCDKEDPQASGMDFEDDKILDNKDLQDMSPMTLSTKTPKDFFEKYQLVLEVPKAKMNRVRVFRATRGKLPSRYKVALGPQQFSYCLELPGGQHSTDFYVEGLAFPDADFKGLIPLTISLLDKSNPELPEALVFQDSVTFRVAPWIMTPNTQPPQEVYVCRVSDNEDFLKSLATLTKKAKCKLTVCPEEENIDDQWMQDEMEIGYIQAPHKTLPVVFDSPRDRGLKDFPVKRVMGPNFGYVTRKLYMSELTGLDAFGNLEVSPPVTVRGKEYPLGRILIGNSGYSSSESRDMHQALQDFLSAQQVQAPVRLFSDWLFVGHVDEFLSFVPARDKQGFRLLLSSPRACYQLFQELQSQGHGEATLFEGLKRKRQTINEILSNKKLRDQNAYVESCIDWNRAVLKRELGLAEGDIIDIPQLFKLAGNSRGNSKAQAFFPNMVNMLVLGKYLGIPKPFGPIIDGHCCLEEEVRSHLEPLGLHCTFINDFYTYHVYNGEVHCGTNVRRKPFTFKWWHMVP
In short: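 Bone marrow Ly6G+ cells (MACS) from tumor-free or tumor-bearing mice were pretreated for 2 h with inhibitor. Cells were lysed at 1×10^8 cells/mL and lysates incubated with 10 mM BAEE for 30 min at 37°C. Colour reagent (acids, ammonium iron sulfate, DAMO, thiosemicarbazide) was added, samples heated at 95–100°C for 15 min, and absorbance read at 540 nm.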

[9] = test system: Ly6G+ cells; test: Suppression assay with Ly6G+ cells generated from HPC in the presence of TES; assay type: cell-based, mouse
[10] = test system: T cells; test: T cell proliferation, human PB MNC stimulated with CD3/CD28 Dynabeads; assay type: cell-based; conditions: 10 μM pre-treatment 2h; healthy donors or cancer patients; 72h
In short: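 Peripheral blood mononuclear cells (Ficoll-Paque; healthy donors or multiple myeloma patients) were labeled with CellTrace Far Red. Cells were pre-treated for 2 h with 10 μM test compound or DMSO vehicle and stimulated with CD3/CD28 Dynabeads for 72 h. Dye dilution was read by flow cytometry in gated CD4+ and CD8+ T cells.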

[11] = test system: human neutrophils; test: Viability of human neutrophils; assay type: cell-based; conditions: four-hour treatment, 10 μM
[12] = test system: CXCR2; test: CXCR2 expression in human PB neutrophils; assay type: cell-based
In short: as §2

[13] = test system: mouse neutrophils; test: Viability / toxicity in mouse neutrophils; assay type: cell-based
[14] = test system: B16F10 tumors; test: B16F10 tumor model in mice; assay type: in vivo, mouse; conditions: B16F10-bearing mice; 50 mg/kg b.i.d., daily, oral gavage
In short: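 Male and female mice, 6–8 weeks old, were given 0.3× 10^6 B16F10 cells s.c. into the right flank. Cells were grown in DMEM with 10% FBS and were Mycoplasma-negative. Test compound was given by oral gavage. Read-out was the kinetics of primary tumor growth.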

[15] = test system: LL2; test: Viability of LL2 tumor cell line in vitro; assay type: cell-based, mouse
[16] = test system: CXCR4; test: CXCR4 surface expression on Ly6G+ cells from treated LL2-bearing mice; assay type: in vivo, mouse; conditions: JBI-589 treated LL2-bearing mice
In short: (§3)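 LL2 cells (0.3× 10^6) were injected s.c. into the right flank. Mice received test compound at 50 mg/kg b.i.d. daily by oral gavage. Cells were Fc-blocked for 10 min, then antibody-stained for 20 min on ice with Live/Dead Aqua. Surface receptor was measured by flow cytometry on CD45+CD11b+Ly6G+ cells.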

[17] = test system: CXCR2; test: CXCR2 surface expression on Ly6G+ cells from treated LL2-bearing mice; assay type: in vivo, mouse; conditions: JBI-589 treated LL2-bearing mice
In short: as §3

[18] = test system: BM and spleen neutrophils; assay type: in vivo, mouse; conditions: neutrophils from JBI-589-treated LL2-bearing mice re-stimulated in vitro with LL2 cell supernatant
[19] = Pharmacokinetic study in mice, oral; assay type: in vivo, Balb/c male mice; conditions: 10 mg/kg via oral gavage
In short: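 Male Balb/c mice (6–8 weeks, 22–25 g) received 10 mg/kg test compound by oral gavage, as a suspension in Tween-80 and 0.5% methyl cellulose. Sparse blood sampling (~100 μL; three mice per point) was done at 0.25–24 h into K2EDTA tubes. Plasma was separated by centrifugation at 10,000 rpm for 5 min at 4°C.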

[20] = test system: B16F10; test: Viability of B16F10 tumor cell line in vitro; assay type: cell-based, mouse
[21] = test system: CXCR2; test: CXCR2 expression on neutrophils treated with JBI-589 in vitro; assay type: cell-based
[22] = test system: M-MDSC, TAM, PMN-MDSC; test: Suppression assay with myeloid cells isolated from treated mice; assay type: in vivo, mouse; conditions: cells from JBI-589-treated mice
[23] = test system: LL2 tumors; test: LL2 tumor model in mice; assay type: in vivo, mouse
[24] = test system: M-MDSC, TAMs; test: Gene expression in spleen M-MDSC or TAMs treated in vitro; assay type: cell-based, mouse; conditions: in vitro treatment of spleen M-MDSC or TAMs from LL2-bearing mice
[25] = test system: histone H3; test: PMA-induced citrullination of histone H3 in mouse neutrophils; assay type: cell-based; conditions: in vitro
[26] = 10 μM for 4h, healthy donors and cancer patients, flow cytometry

Compound: COc1cc(C(=O)N2CC[C@@H](O)[C@@H](N)C2)cc2nc(-c3cc4ccccc4n3CC3CC3)n(C)c12 [GSK484]
- HPC differentiation (proportion and absolute number of Ly6G+ cells) [1]: had no effect
- CXCL1-induced chemotaxis of neutrophils ([2]; BM neutrophils pre-incubated with 10 μM for 2h): reduced
- up-regulation of CXCR2 in the presence of TES ([3]; with LLC TES): abrogated up-regulation of CXCR2
- baseline CXCR2 expression ([3]; without TES): reduced baseline CXCR2 expression
- CXCR4 expression in the presence of TES ([4]; with LLC TES): reduced its expression in the presence of TES
- CXCR4 expression in control ([4]; without TES): slightly decreased
- IFN-γ production by CD4+ T cells [5]: reduced IFN-γ production
- chemotaxis of neutrophils toward IL-8 [6]: decreased chemotaxis
- gene or protein expression of CXCR4 ([7]; 10 μM for 1–4h, HD neutrophils): did not affect
- neutrophil CXCR4 receptor expression [7, 26]: did not affect expression
- tumor-induced up-regulation of PAD activity in PMN [8]: completely abrogated
- immune suppressive activity of Ly6G+ cells generated in the presence of TES ([9]; inhibitor present during HPC differentiation): did not abrogate
- T cell proliferation [10]: slightly decreased
- viability of neutrophils [11]: did not affect viability
- CXCR2 receptor expression in neutrophils [12, 26]: dramatically reduced
- CXCR2 receptor (surface) level ([12]; 4h after treatment, 10 μM, HD neutrophils, time course): significant downregulation
- surface level of CXCR2 protein ([12]; one-hour treatment, 10 μM, HD neutrophils): not affecting
- CXCR2 gene expression ([12]; one-hour treatment, 10 μM, HD neutrophils, qPCR): significantly downregulated
- viability of neutrophils ([13]; mouse neutrophils): did not affect

Compound: Cc1c(-c2cc3ccccc3n2Cc2ccc(F)cc2)nc2cc(C(=O)N3CCC[C@@H](N)C3)ccn12 [JBI-589, (R)-(3-aminopiperidin-1-yl)(2-(1-(4-fluorobenzyl)-1H-indol-2-yl)-3-methylimidazo[1,2-a]pyridin-7-yl)methanone]
- primary tumor growth [14]: markedly reduced
- CXCL1-induced migration of neutrophils ([2]; in vitro, JBI-589): reduced
- viability of LL2 tumor cell line [15]: No effect
- CXCR4 receptor expression in Ly6G+ cells [16]: but not CXCR4
- CXCR2 receptor expression in Ly6G+ cells [17]: significant down-regulation
- NET formation by BM and spleen neutrophils [18]: unable to produce NETs
- oral bioavailability [19]: excellent oral bioavailability
- viability of B16F10 tumor cell line [20]: No effect
- CXCR2 expression on neutrophil [21]: significantly downregulated
- suppressive activity of M-MDSC, TAM and PMN-MDSC [22]: did not affect suppressive activity
- infiltration of tumor tissues with activated CD8+ and CD4+ T cells ([23]; LL2-bearing mice): increased infiltration
- frequency of LSK, GMP, CMP and MEP and their proliferation in spleens ([23]; LL2-bearing mice, treated vs control): No differences
- primary tumor growth ([23]; LL2-bearing mice, 50 mg/kg, twice a day, daily, oral gavage): markedly reduced
- lung metastatic lesions ([23]; LL2-bearing mice, IVIS): almost undetectable
- inhibition of primary tumor growth by ICB on addition of JBI-589 ([23]; LL2-bearing mice, JBI-589 50 mg/kg b.i.d. plus anti-CTLA-4 and anti-PD-1 antibodies): significantly enhanced
- presence of tumor-associated neutrophils ([23]; LL2-bearing mice, flow cytometry): significant decrease
- cellularity of the BM ([23]; mouse, in vivo): did not affect
- suppressive activity of Ly6G+ cells generated in vitro from HPC in the presence of TES ([9]; JBI-589): no effect
- expression of genes encoding soluble factors involved in pro-tumorigenic effect [24]: did not affect
- toxicity in mouse neutrophils ([13]; in vitro, JBI-589): without noticeable toxicity
- PMA-induced citrullination of histone H3 [25]: inhibited PMA-induced citrullination of histone H3 in mouse neutrophils in a dose-dependent manner
